ChEMBL document CHEMBL1126804, “Mammalian topoisomerase II inhibitory activity of 1-cyclopropyl-6,8- difluoro-1,4-dihydro-7-(2,6-dimethyl-4-pyridinyl)-4-oxo-3-quinolinecarb oxylic acid and related derivatives” (J Med Chem, 1993)

How the values were obtained:
DNA topoisomerase II = DNA topoisomerase II (Homo sapiens, UniProt P11388+Q02880); experiment: Tested for inhibition of topoisomerase II isolated from HeLa cells by DNA-cleavage assay
Method in brief: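 HeLa topo II purified from late-log suspension cultures. Reactions were assembled at 4 °C in 50 mM Tris-Cl pH 7.9, 44 mM NaCl, 10 mM MgCl2, 0.5 mM ATP, 3'-32P-end-labeled pBR322 and 10 units enzyme, then run 20 min at 37 °C. SDS/KCl precipitation captured covalent complex, counted by scintillation.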

P388 = experiment: In vitro cytotoxicity against P388 murine leukemia cells in culture in a clonogenic assay after 1 hour exposure to drug; type: functional, cell-based; conditions: Mus musculus, P388, 1 h

Structure (SMILES) | EC50 (DNA topoisomerase II) [µM] | IC50 (P388) [µM]
Cc1cc(-c2c(F)cc3c(=O)c(C(=O)O)csc3c2F)cc(C)n1.Cl | > 140 | 
Cc1cc(-c2c(F)cc3c(=O)cc(-c4ccccc4)n(C4CC4)c3c2F)cc(C)n1 | > 240 | 
COc1cc([C@@H]2c3cc4c(cc3[C@@H](O[C@@H]3O[C@@H]5CO[C@@H](C)O[C@H]5[C@H](O)[C@H]3O)[C@H]3COC(=O)[C@H]23)OCO4)cc(OC)c1O [ETOPOSIDE] |  | 0.3
Cc1cc(-c2c(F)cc3c(O)c(C(=O)O)cnc3c2F)cc(C)n1 | > 300 | 
Cc1cc(-c2c(F)cc3c(=O)cc(C)n(C4CC4)c3c2F)cc(C)n1 | 16 | 
Cc1cc(-c2c(F)cc3c(=O)c(C(=O)O)c(-c4ccccc4)n(C4CC4)c3c2F)cc(C)n1 | > 220 | 
Cc1cc(-c2c(F)cc3c(=O)c(C(=O)O)c(C)n(C4CC4)c3c2F)cc(C)n1 | > 260 | 
Cc1cc(-c2c(F)cc3c(=O)c(C(=O)[O-])cn(C(C)(C)C)c3c2F)cc(C)n1.[Na+] | 74 | 
CCn1cc(C(=O)O)c(=O)c2cc(F)c(-c3cc(C)nc(C)c3)c(F)c21 | 110 | 
Cc1cc(-c2c(F)cc3c(=O)c(C(=O)O)cn(-c4ccc(F)cc4)c3c2F)cc(C)n1 | > 430 | 

Second part, led by results:

EC50 (DNA topoisomerase II) [µM] | Structure (SMILES) | IC50 (P388) [µM]
6.2 | Cc1cc(-c2c(F)c(N)c3c(=O)c(C(=O)O)cn(C4CC4)c3c2F)cc(C)n1 | 
> 420 | Cc1cc(-c2c(F)c(Sc3ccccc3)c3c(=O)c(C(=O)O)cn(C4CC4)c3c2F)cc(C)n1 | 
52 | O=C(O)c1cn(C2CC2)c2c(F)c(-c3cccnc3)c(F)cc2c1=O | 
13 | Cc1cc(-c2c(F)c(F)c3c(=O)c(C(=O)O)cn(C4CC4)c3c2F)cc(C)n1 | 
53 | Cc1ccc(-c2c(F)cc3c(=O)c(C(=O)O)cn(C4CC4)c3c2F)c(C)n1 | 
17 | Cc1cc(-c2c(F)cc3c(=O)ccn(C4CC4)c3c2F)cc(C)n1 | 
150 | CN1CCN(c2c(F)cc3c(=O)c(C(=O)O)cn(C4CC4)c3c2F)CC1 | 
> 530 | Cc1cc(-c2c(F)cc3c(=O)c(C(=O)O)cn(CCF)c3c2F)cc(C)n1 | 
7.6 | Cc1cc(-c2c(F)cc3c(=O)c(C(=O)O)cn(C4CC4)c3c2F)cc(C)n1 [WIN-57294] | 29
17 | O=C(O)c1cn(C2CC2)c2c(F)c(-c3ccncc3)c(F)cc2c1=O | 
16 | Cc1cc(-c2c(F)cc3c(=O)c(C(=O)O)cn(C4CC4)c3c2F)ccn1 | 
340 | NC1CCN(c2c(F)cc3c(=O)c(C(=O)O)cn(C4CC4)c3c2F)C1 (centres undefined) | 
1.2 | O=C(O)c1cn(C2CC2)c2c(F)c(-c3ccc(O)cc3)c(F)cc2c1=O | 
